# Source: PubChem BioAssay
# KCNQ1 block: human KCNQ1 channel inhibition | P51787 | CHO-K1 KCNQ1, FluxOR thallium flux fluorescence; stronger effect = higher value | B-score at 10 µM | hit rate 1.3% among 310,000 | AID 2642;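 active = compounds whose thallium flux B-score, printed positive for inhibition, exceeds three library SD while starting fluorescence stays within three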;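 note: channel opened by potassium depolarization with thallium stimulus after 20 min compound exposure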
# KCNK9 inh: human KCNK9 channel inhibition. Q9NPC2. HEK293 KCNK9, FluxOR thallium flux fluorescence; stronger effect = lower value. B-score at 10 µM. hit rate 1.2% among 310,000;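 active = ratio B-score over 3 SD below the library mean, with starting fluorescence within 5 SD of its mean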;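 note: negative B-score means less thallium flux so channel inhibition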
# Target sequence (Q9NPC2 whole entry, looked up): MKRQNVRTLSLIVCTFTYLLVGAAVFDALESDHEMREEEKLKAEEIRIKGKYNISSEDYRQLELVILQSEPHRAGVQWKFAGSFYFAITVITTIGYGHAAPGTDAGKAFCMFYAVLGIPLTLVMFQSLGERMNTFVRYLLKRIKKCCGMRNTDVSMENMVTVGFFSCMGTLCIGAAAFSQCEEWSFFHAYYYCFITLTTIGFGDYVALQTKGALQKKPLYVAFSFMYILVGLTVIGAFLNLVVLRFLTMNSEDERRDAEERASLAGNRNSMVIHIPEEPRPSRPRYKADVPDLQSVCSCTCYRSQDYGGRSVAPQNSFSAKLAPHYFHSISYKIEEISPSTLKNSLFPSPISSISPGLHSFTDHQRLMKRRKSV
# Kir21 inh: blocks the mouse Kir2.1 inward-rectifier potassium channel; B-score at 10 µM; hit rate 0.85% among 310,000; P35561; HEK293-Kir2.1, FluxOR thallium flux fluorescence; stronger effect = lower value;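 active = fluorescence ratio B-score at or below minus 3 SD of library scores, with starting-brightness B-score within 2 SD, cut at about -4.2 in these data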;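 note: channel flux triggered by added potassium and thallium sulfate stimulus; B-score of peak minus minimum fluorescence over baseline after thallium stimulus; more negative B-score means stronger Kir2.1 block with less thallium influx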
# KCNQ1 act: human KCNQ1 channel potentiation or activation; P51787; CHO-K1 KCNQ1, thallium flux FluxOR fluorescence; stronger effect = higher value; B-score at 10 µM; hit rate 0.35% among 310,000;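 active = fluorescence ratio B-score, a plate-corrected score, at least three library SD, with initial intensity B-score within 5 SD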
#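 Assay system: CHO-K1 cells stably expressing KCNQ1; Medium: assay buffer with matched DMSO; Also added: K+/Tl+ depolarizing stimulus; Dosing: single dose; Timing: dye 90 min, compound 20 min, room temperature; Measured by: kinetic FluxOR thallium fluorescence, 10-s 1-Hz baseline, 110-s post-stimulus read; Read-out: peak-minus-minimum fluorescence over initial fluorescence, negative-control normalized, B-scored.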
# hERG protect: shields human hERG channel from block by proarrhythmic agents | activation (rescue from dofetilide block), less the hit threshold, % at 10 µM | AID 1511 | CHO-hERG, FluxOR thallium flux, dofetilide IC70 present | hit rate 0.51% among 310,000;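 active = activation above the mean of controls blocked by dofetilide plus 5 SD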;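 note: thallium influx through hERG after potassium depolarization seen as dye fluorescence rise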
# KCNK3 inh: human KCNK3 channel inhibition, primary screen; O14649; CHO-KCNK3 thallium flux, FluxOR fluorescence; stronger effect = lower value; B-score at 10 µM; hit rate 0.84% among 340,000;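 active = B-score under library mean minus 4 SD, starting fluorescence ratio at most library mean plus 5 SD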;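 note: more negative B-score means stronger inhibition of thallium flux through KCNK3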
# KCNK9 block conf: human KCNK9 inhibitor confirmation; shares compounds with KCNK9 inh; HEK293 KCNK9 cells, FluxOR thallium flux fluorescence; inhibition, % at 10 µM; hit rate 43% among 4,900; AID 492992;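 active = thallium signal inhibited by more than 5 SD of the compound-free buffer control wells, on both duplicate plates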;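 note: 0% = assay buffer control wells without compound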
# Kir2-1 spec: tests whether KCNK9 modulators also affect mouse Kir2.1 | hit rate 4% among 4,900 | Kir2.1 cells, FluxOR thallium flux fluorescence | inhibition, % at 10 µM | shares compounds with KCNK9 inh;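 active = thallium signal drop more than 5 SD beyond the mean of the no-compound control wells, seen in both duplicate plates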;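 note: signal is fluorescence rise after thallium addition divided by baseline fluorescence; plate controls were assay buffer only for no effect and full block by chlorpromazine control for full effect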
# HEK293 Tl ctr: non-induced cell nonspecific activity of KCNK9 modulators. inhibition, % at 10 µM. hit rate 40% among 4,900. shares compounds with KCNK9 inh. non-induced KCNK9-HEK293, FluxOR thallium flux. AID 492997;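 active = thallium signal drop beyond 5 SD of the untreated control mean, on both duplicate plates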;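 note: plate controls were buffer only IC0 wells for no effect and SID17386958 at its maximal inhibitory level for full effect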
# An asterisk follows results filed as active; i = inactive; x = no result given. In the library only some 3.7% were active in any assay of this set; here they are far more common.
SMILES,KCNQ1 block,KCNK9 inh,Kir21 inh,KCNQ1 act,hERG protect,KCNK3 inh,KCNK9 block conf,Kir2-1 spec,HEK293 Tl ctr
O=C(/C=C/c1ccncc1)c1cc(Cl)ccc1O,i,i,0.27,i,-10,i,x,x,x
CCCN=C1N/C(=C\c2ccco2)C(=O)N1c1ccccc1,i,i,-0.34,i,-4,i,x,x,x
CC(C)(C)S(=O)N1Cc2cc(CO)cc(CCO)c2[C@H]1CCO (some centres not stated),x,x,x,x,x,i,x,x,x
CC(=O)c1cccc(-n2c(CCC(=O)O)ccc2-c2ccc(C)cc2)c1,i,-15*,0.75,i,2,i,i,i,i
O=C(Oc1ccc(C(=S)N2CCOCC2)cc1)c1ccccc1[N+](=O)[O-],i,i,-0.01,i,-6,i,x,x,x
CC(C)(C)OC(=O)NCCCCCc1nnc(SCc2ccccc2F)o1,i,i,-0.53,i,-7,i,i,i,i
C#CCOCCOCCOCCNc1nc(N2CCN(C(=O)C([C@@H](C)O)n3cc([C@@H](N)CCCCN)nn3)CC2)nc(N2CCN(C(=O)[C@H](CCCN=C(N)N)n3cc(C(N)[C@@H](C)CC)nn3)CC2)n1 (some centres not stated),x,x,x,x,x,i,x,x,x
NC(=O)C1CCCN1Cc1ccc2c(c1)OCO2 (configuration not stated),x,x,x,x,x,i,x,x,x
N#CCSc1nc2c(c(=O)n1Cc1ccco1)C1(CCCC1)Cc1ccccc1-2,6*,-14*,-1.6,i,-4,i,54%*,i,33%*
CCCCn1c(-c2cccc3ccccc23)nc2cc3[nH]c(=O)c(C(C)C)nc3cc21,i,-11*,-0.91,i,-7,i,54%*,i,i
COc1ccc(S(=O)(=O)Nc2cc(C)cc(C)n2)c2ccccc12,i,i,-0.41,i,-5,i,x,x,x
COc1ccccc1N1CCN(C2CCCN(C(=O)c3cccc(-c4ccco4)c3)C2)CC1 (configuration not stated),i,i,-0.55,i,-15,i,i,i,i
COc1ccc(OC)c(C(=O)CSc2nccc(-c3ccc(Br)cc3)n2)c1,i,-9.4*,-0.65,i,-6,i,i,i,28%*
CCCn1c(N)c(C(=O)COC(=O)CNC(=O)c2ccccc2OCC)c(=O)[nH]c1=O,x,x,x,x,x,i,x,x,x
CCOC(=O)Cc1c(C)nc2c(-c3ccccc3)c(C)nn2c1C,i,i,-0.45,i,-6,i,i,i,i
N#Cc1c(Cl)nsc1NCCN1CCOCC1,i,i,-0.46,i,-2,i,x,x,x
CN(C)c1ccc(C(=O)Nc2nc3c(s2)CCCC3)cc1,i,i,-3.3,i,-18,i,x,x,x
O=S(=O)(Nc1ccc2c(c1)OCO2)c1cccc(Br)c1,x,x,x,x,x,i,x,x,x
CCOC(=O)C(Cc1ccccc1)C(=O)Nc1ccc(NC(=O)C(Cc2ccccc2)C(=O)OCC)cc1 (configuration not stated),i,i,0.09,i,-10,i,x,x,x
Clc1cccc(NCc2nnc(SCc3ccc(Cl)cc3Cl)o2)c1,i,i,-0.08,i,-6,i,i,i,32%*
CC(NC(=S)NC(=O)c1ccccc1)c1ccccc1 (configuration not stated),i,i,-0.07,i,-5,i,i,i,i
CC(C)=CCc1c(O)ccc(C2COc3c(CC=C(C)C)c(O)cc(O)c3C2=O)c1O (configuration not stated),i,-24*,0.37,i,-18,i,66%*,i,28%*
COc1cccc(/C=C(/C(=O)OCC(=O)NCC2CCCO2)c2ccccc2)c1 (configuration not stated),i,i,-0.72,i,-13,i,x,x,x
